Non-standard residues stand in square brackets, D forms with d. Residues, ends and D or L forms follow the SMILES beside them. *: point of attachment. Sta = CC(C)C[C@H](N)[C@@H](O)CC(=O)O; Isovaleryl = CC(C)CC(=O)*
The compounds below were run against T1, Pepsin A (Sus scrofa, UniProt P00791) (assay: Tested for time dependent inhibition constant against porcine pepsin).
In short: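 Porcine pepsin with synthetic heptapeptide substrate Phe-Gly-His-Phe(NO2)-Phe-Ala-Phe-OMe (Km 4.0 × 10^-5 M), followed spectrophotometrically. Enzyme preincubated with inhibitor for 10 min, and the reaction started by adding substrate. Velocities taken at apparent steady state. Inhibitor solutions generally contained 1% methanol v/v, and 10% for poorly soluble ones. IC50 converted to Ki by the Cha equation, correcting for total enzyme and S/Km.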

T1 sequence (P00791 whole entry): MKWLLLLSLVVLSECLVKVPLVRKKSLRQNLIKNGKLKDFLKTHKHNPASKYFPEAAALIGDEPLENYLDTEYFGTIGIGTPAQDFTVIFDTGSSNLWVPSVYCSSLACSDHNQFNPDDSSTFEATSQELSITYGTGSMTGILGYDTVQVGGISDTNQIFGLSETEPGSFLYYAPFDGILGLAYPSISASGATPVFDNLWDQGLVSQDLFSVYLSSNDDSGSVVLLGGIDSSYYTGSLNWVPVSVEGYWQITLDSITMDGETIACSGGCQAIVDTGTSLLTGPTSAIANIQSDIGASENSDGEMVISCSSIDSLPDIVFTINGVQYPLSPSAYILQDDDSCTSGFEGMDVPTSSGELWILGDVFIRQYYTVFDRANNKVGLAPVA

Compound	Ki [nM]
CC(C)CC(=O)NC(C(=O)NC(CC(C)C)C(O)CC(=O)NC(C)C(=O)NC(C)C)C(C)C (stereo unspecified)	20
CC(C)CCNC(=O)C(C)NC(=O)CC(O)C(CC(C)C)NC(=O)C(NC(=O)CC(C)C)C(C)C (stereo unspecified)	3
COC(=O)C(CC(C)C)NC(=O)C(C)NC(=O)CC(O)C(CC(C)C)NC(=O)C(NC(=O)CC(C)C)C(C)C (stereo unspecified)	1.1

The remaining lines, values ahead:

Ki [nM]	Compound
4.6	CC(C)CCNC(=O)C(CC(C)C)NC(=O)CC(O)C(CC(C)C)NC(=O)C(NC(=O)CC(C)C)C(C)C (stereo unspecified)
1.5	COC(=O)C(Cc1ccccc1)NC(=O)C(C)NC(=O)CC(O)C(CC(C)C)NC(=O)C(NC(=O)CC(C)C)C(C)C (stereo unspecified)
30	CC(C)CCNC(=O)C(C)NC(=O)CC(O)C(CC(C)C)NC(=O)C(C)NC(=O)CC(C)C (stereo unspecified)
3.5	COC(=O)[C@H](C)NC(=O)C[C@H](O)[C@H](CC(C)C)NC(=O)[C@@H](NC(=O)[C@@H](NC(=O)CC(C)C)C(C)C)C(C)C (Isovaleryl-VV[Sta]A-OMe)

The compounds below were run against T1, Pepsin A (assay: Tested for time independent inhibition constant against porcine pepsin).
In short: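 Pepsin (porcine) cleavage of Phe-Gly-His-Phe(NO2)-Phe-Ala-Phe-OMe (Km 4.0 × 10^-5 M), monitored by spectrophotometer. Reactions started with enzyme, giving linear steady-state initial velocities. Inhibitors were usually in 1% methanol v/v, or 10% if poorly soluble. IC50 came from inhibited versus uninhibited velocity and was converted to Ki by the Cha equation, Ki = (IC50 − Et/2)(1 + S/Km)^-1.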

Compound	Ki [nM]
COC(=O)C(C)NC(=O)CC(O)C(CC(C)C)NC(=O)C(NC(=O)CC(C)C)C(C)C (stereo unspecified)	600
CCOC(=O)CC(O)C(CC(C)C)NC(=O)C(NC(=O)CC(C)C)C(C)C (stereo unspecified)	800
CC(C)CCNC(=O)C(C)NC(=O)CC(O)C(CC(C)C)NC(=O)C(CC(C)C)NC(=O)CC(C)C (stereo unspecified)	13
CC(C)CCNC(=O)C(C)NC(=O)CC(O)C(CC(C)C)NC(=O)CNC(=O)CC(C)C (stereo unspecified)	100
CNC(=O)C(C)NC(=O)CC(O)C(CC(C)C)NC(=O)C(NC(=O)CC(C)C)C(C)C (stereo unspecified)	140
CCOC(=O)C[C@H](O)[C@H](CC(C)C)NC(=O)[C@@H](NC(=O)[C@@H](NC(=O)CC(C)C)C(C)C)C(C)C (Isovaleryl-Val-Val-[Sta]-OEt)	10

More lines, now with the values ahead:

Ki [nM]	Compound
56	CC(C)CCNC(=O)CNC(=O)CC(O)C(CC(C)C)NC(=O)C(NC(=O)CC(C)C)C(C)C (stereo unspecified)
68	COC(=O)CNC(=O)C(C)NC(=O)CC(O)C(CC(C)C)NC(=O)C(NC(=O)CC(C)C)C(C)C (stereo unspecified)
300	CC(C)CC(=O)NC(C(=O)NC(CC(C)C)C(O)CC(=O)NC(C)C)C(C)C (stereo unspecified)
